Where “and” joins values, the source holds several entries; their conditions need not be identical. Identical values can stand only once. Like-named read-outs stand apart in the source and are kept apart here.
How the values were obtained:
[1] = system: small cell lung cancer; assay: Antitumor activity; format: in vivo, human; conditions: 1.0 mg/day
Method in brief: (§1)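 Adults with advanced solid tumours received oral test compound 1.0 mg once daily, continuously in 28-day cycles, in the expansion part. Entry required germline BRCA1/2 mutation confirmed by BRACAnalysis or local laboratory (ovarian/peritoneal, breast, prostate, pancreatic), DNA repair deficiency, or SCLC or Ewing sarcoma. Investigators assessed response by RECIST 1.1. ORR had exact 95% CI (Clopper–Pearson); PFS was estimated by Kaplan–Meier.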

[2] = system: PARP1/2; conditions: cited from earlier work
[3] = system: pancreatic cancer; assay: Antitumor activity; format: in vivo, human
Method in brief: as §1

[4] = system: BRCA-mutated ovarian cancer; assay: Antitumor activity; format: in vivo, human
Method in brief: as §1

[5] = system: Ewing sarcoma; assay: Antitumor activity; format: in vivo, human; conditions: 1.0 mg/day, n = 13, CR + PR + SD ≥16 weeks
Method in brief: as §1

[6] = Urinary elimination of parent compound; format: in vivo, human; conditions: daily dosing between 0.025 and 1.1 mg
Method in brief: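 In dose escalation, fasted patients took a single oral dose, with PK sampling over 1 week. They then took the dose once daily for 28 days, followed by a 1-week break for sampling (doses 0.025–1.1 mg/day, 3+3 design). Urine was assayed by validated LC/MS-MS (LLOQ 25.0 pg/mL). Ae0–24, Fe0–24 and ARC0–24 came from noncompartmental analysis.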

[7] = system: PARP–DNA complexes; conditions: in vitro, comparison with other PARP1/2 inhibitors, cited from earlier work
[8] = Plasma pharmacokinetics after single and multiple daily dosing; conditions: human, in vivo; for Vd/F: Vz/F; for half-life: t1/2, mean (SD)
[9] = system: PARP; assay: PBMC PARP activity; format: in vivo, human
[10] = format: in vivo; conditions: Part 1 and Part 2; none considered related to study treatment
[11] = system: BRCA mutation–associated breast cancer; assay: Antitumor activity; format: in vivo, human; conditions: 1.0 mg/day, BRCA1/2 mutation
Method in brief: as §1

Cn1ncnc1[C@H]1c2n[nH]c(=O)c3cc(F)cc(c23)N[C@@H]1c1ccc(F)cc1 [talazoparib]
Median PFS ([1]; SCLC, n = 23): 11.1 weeks
ORR ([1]; SCLC, n = 23): 8.7%
CBR ([1]; SCLC, n = 23, CR + PR + SD ≥16 weeks): 26.1%
duration of response ([1]; the two SCLC patients with PR): 12.0 weeks
catalytic activity compared with olaparib and rucaparib [2]: equivalent catalytic activity to olaparib and rucaparib
ORR ([3]; 1.0 mg/day, pancreatic, n = 10): 20.0%
CBR ([3]; 1.0 mg/day, pancreatic, n = 10, CR + PR + SD ≥16 weeks): 30.0%
CBR ≥16 weeks ([3]; 13 patients with pancreatic cancer from Part 1 and Part 2): 31%
Median PFS ([4]; 1.0 mg/day, ovarian/peritoneal, BRCA1/2 mutation, analysis on 14 patients): 36.4 weeks and 36.4 ^c weeks
ORR ([4]; 1.0 mg/day, ovarian/peritoneal, BRCA1/2 mutation, n = 12): 41.7%
CBR ([4]; 1.0 mg/day, ovarian/peritoneal, BRCA1/2 mutation, n = 12, CR + PR + SD ≥24 weeks): 66.7%
CBR lasting at least 24 weeks ([4]; any dose level, BRCA-mutated ovarian cancer with measurable disease, n = 25): 76%
CBR [5]: 23.1%
urinary elimination kinetics of the parent compound [6]: linear urinary elimination kinetics
trapping PARP–DNA complexes at sites of single-strand DNA breaks [7]: most potent PARP1/2 inhibitor in vitro
trapping PARP–DNA complexes at sites of single-strand DNA breaks ([7]; listed as Talazoparib): superior in trapping PARP–DNA
dose proportionality parameter β for AUC0–24, estimate (95% CI) [8]: 0.95 (0.84–1.05)
dose proportionality parameter β for Cmax, estimate (95% CI) [8]: 1.11 (1.01–1.20)
time to maximum plasma concentration (Cmax) [8]: ≤ 2 h
AUC(0-inf) ([8]; 0.025 mg): 5.33 ng·h/mL
AUC(0-t) ([8]; 0.025 mg, AUC0–24, mean (SD)): 0.952 ng·h/mL
AUC(0-t) ([8]; 0.025 mg, AUC0–t, mean (SD)): 3.6 ng·h/mL
Cmax ([8]; 0.025 mg, mean (SD)): 0.06 ng/mL
Tmax ([8]; 0.025 mg, Tmax, median (min, max)): 7.92 h
Vd/F ([8]; 0.025 mg, mean (SD)): 756 L
half-life ([8]; 0.025 mg): 100 h
AUC(0-inf) ([8]; 0.05 mg): 8.32 ng·h/mL
AUC(0-t) ([8]; 0.05 mg, AUC0–24, mean (SD)): 1.16 ng·h/mL
AUC(0-t) ([8]; 0.05 mg, AUC0–t, mean (SD)): 5.34 ng·h/mL
Cmax ([8]; 0.05 mg, mean (SD)): 0.0797 ng/mL
Vd/F ([8]; 0.05 mg, mean (SD)): 1240 L
half-life ([8]; 0.05 mg): 129 h
AUC(0-inf) ([8]; 0.1 mg): 37.6 ng·h/mL
AUC(0-t) ([8]; 0.1 mg, AUC0–24, mean (SD)): 3.16 ng·h/mL
Cmax ([8]; 0.1 mg, mean (SD)): 0.214 ng/mL
Tmax ([8]; 0.1 mg, Tmax, median (min, max)): 1.02 h
Vd/F ([8]; 0.1 mg, mean (SD)): 839 L
half-life ([8]; 0.1 mg): 229 h
AUC(0-inf) ([8]; 0.2 mg): 92.7 ng·h/mL
Tmax ([8]; 0.2 mg): 1.03 h
AUC(0-t) ([8]; 0.2 mg, AUC0–24, mean (SD)): 9.13 ng·h/mL
AUC(0-t) ([8]; 0.2 mg, AUC0–t, mean (SD)): 39.3 ng·h/mL
Cmax ([8]; 0.2 mg, mean (SD)): 0.788 ng/mL
Vd/F ([8]; 0.2 mg, mean (SD)): 678 L
half-life ([8]; 0.2 mg): 212 h
AUC(0-inf) ([8]; 0.4 mg): 60.1 ng·h/mL
AUC(0-t) ([8]; 0.4 mg, AUC0–24, mean (SD)): 13.5 ng·h/mL
AUC(0-t) ([8]; 0.4 mg, AUC0–t, mean (SD)): 43.7 ng·h/mL
Cmax ([8]; 0.4 mg, mean (SD)): 1.83 ng/mL
Tmax ([8]; 0.4 mg, Tmax, median (min, max)): 2.03 h
Vd/F ([8]; 0.4 mg, mean (SD)): 1050 L
half-life ([8]; 0.4 mg): 102 h
AUC(0-inf) ([8]; 0.6 mg): 120 ng·h/mL
AUC(0-t) ([8]; 0.6 mg, AUC0–24, mean (SD)): 37.9 ng·h/mL
AUC(0-t) ([8]; 0.6 mg, AUC0–t, mean (SD)): 97.9 ng·h/mL
Cmax ([8]; 0.6 mg, mean (SD)): 4.1 ng/mL
Tmax ([8]; 0.6 mg, Tmax, median (min, max)): 0.835 h
Vd/F ([8]; 0.6 mg, mean (SD)): 441 L
half-life ([8]; 0.6 mg): 58.6 h
AUC(0-inf) ([8]; 0.9 mg): 188 ng·h/mL
AUC(0-t) ([8]; 0.9 mg, AUC0–24, mean (SD)): 58.2 ng·h/mL
AUC(0-t) ([8]; 0.9 mg, AUC0–t, mean (SD)): 160 ng·h/mL
Cmax ([8]; 0.9 mg, mean (SD)): 6.1 ng/mL
Tmax ([8]; 0.9 mg, Tmax, median (min, max)): 2 h
Vd/F ([8]; 0.9 mg, mean (SD)): 468 L
half-life ([8]; 0.9 mg): 60.4 h
AUC(0-inf) ([8]; 1 mg): 200 ng·h/mL
AUC(0-t) ([8]; 1 mg, AUC0–24, mean (SD)): 85.1 ng·h/mL
AUC(0-t) ([8]; 1 mg, AUC0–t, mean (SD)): 182 ng·h/mL
Cmax ([8]; 1 mg, mean (SD)): 10.6 ng/mL
Tmax ([8]; 1 mg, Tmax, median (min, max)): 1.03 h
Vd/F ([8]; 1 mg, mean (SD)): 415 L
half-life ([8]; 1 mg): 52.9 h
AUC(0-inf) ([8]; 1.1 mg): 235 ng·h/mL
AUC(0-t) ([8]; 1.1 mg, AUC0–24, mean (SD)): 91.6 ng·h/mL
AUC(0-t) ([8]; 1.1 mg, AUC0–t, mean (SD)): 201 ng·h/mL
Cmax ([8]; 1.1 mg, mean (SD)): 13.2 ng/mL
Tmax ([8]; 1.1 mg, Tmax, median (min, max)): 1 h
Vd/F ([8]; 1.1 mg, mean (SD)): 549 L
half-life ([8]; 1.1 mg): 71 h
PARP activity, mean (SD) ([9]; multiple dosing 0.025 mg/day, n = 3): 172 (206) % baseline
PARP activity, mean (SD) ([9]; multiple dosing 0.05 mg/day, n = 3): 141 (52.5) % baseline
PARP activity, mean (SD) ([9]; multiple dosing 0.1 mg/day, n = 3): 102 (98.0) % baseline
PARP activity, mean (SD) ([9]; multiple dosing 0.2 mg/day, n = 3): 14.7 (5.04) % baseline
PARP activity, mean (SD) ([9]; multiple dosing 0.4 mg/day, n = 3): 111 (96.5) % baseline
PARP activity, mean (SD) ([9]; multiple dosing 0.6 mg/day, n = 4): 24.7 (8.19) % baseline
PARP activity, mean (SD) ([9]; multiple dosing 0.9 mg/day, n = 4): 34.7 (27.4) % baseline
PARP activity, mean (SD) ([9]; multiple dosing 1.1 mg/day, n = 2): 16.3 (5.63) % baseline
deaths associated with an AE during the study [10]: eight
Median PFS ([11]; n = 14): 34.6 weeks
ORR ([11]; n = 14): 50.0%
CBR ([11]; n = 14, CR + PR + SD ≥24 weeks): 85.7%

From publication PMC5905335 (Cancer discovery, 2017)
